≈ marks a conversion by molar mass, not a printed value.
Assays:
Assay type in all cases: functional
Enterococcus faecalis [1] = experiment: Antibacterial activity against Enterococcus faecalis
Procedure, shortened: (§1)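 Broth microdilution MIC run to NCCLS standards: serial 2-fold dilutions in cation-adjusted Mueller–Hinton broth, inoculum ~5 × 10^5 CFU/mL, incubated 35 °C for 18–24 h. Trays were read by eye, and the MIC was taken as the lowest concentration giving complete growth inhibition (no visible turbidity).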

Staphylococcus aureus [2] = experiment: Antibacterial activity against methicillin resistant Staphylococcus aureus
Procedure, shortened: (§2)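 Broth microdilution per NCCLS standards: serial 2-fold dilutions in cation-adjusted Mueller–Hinton broth, inoculum ~5 × 10^5 CFU/mL, 35 °C for 18–24 h, visual read; MIC = lowest concentration giving complete growth inhibition (no visible turbidity). Reference strains, e.g. S. aureus 29213 (susceptible) and 33591 (MRSA).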

Pseudomonas aeruginosa [3] = experiment: Antibacterial activity against Pseudomonas aeruginosa; procedure, shortened: as §1
Staphylococcus aureus [4] = experiment: Antibacterial activity against methicillin susceptible Staphylococcus aureus; procedure, shortened: as §2
Escherichia coli [5] = experiment: Antibacterial activity against Escherichia coli; procedure, shortened: as §1
Staphylococcus aureus [6] = experiment: Antibacterial activity against Staphylococcus aureus strain St au 33591 MRSA; procedure, shortened: as §1
Staphylococcus aureus [7] = experiment: Antibacterial activity against Staphylococcus aureus strain 29213; procedure, shortened: as §1
Enterococcus faecalis [8] = experiment: Antibacterial activity against Enterococcus faecalis strain 29212; procedure, shortened: as §1
Escherichia coli [9] = experiment: Antibacterial activity against Escherichia coli strain 25922; procedure, shortened: as §1
Pseudomonas aeruginosa [10] = experiment: Antibacterial activity against Pseudomonas aeruginosa strain 27853; procedure, shortened: as §1
Staphylococcus aureus [11] = experiment: Antibacterial activity against Staphylococcus aureus strain St au 29213; procedure, shortened: as §1

Structure (SMILES) | MIC (Enterococcus faecalis [1]) [µg/mL] | MIC (Staphylococcus aureus [2]) [µg/mL] | MIC (Pseudomonas aeruginosa [3]) [µg/mL] | MIC (Staphylococcus aureus [4]) [µg/mL] | MIC (Escherichia coli [5]) [µg/mL] | MIC (Staphylococcus aureus [6]) [µg/mL] | MIC (Staphylococcus aureus [7]) [µg/mL] | MIC (Enterococcus faecalis [8]) [µg/mL] | MIC (Escherichia coli [9]) [µg/mL] | MIC (Pseudomonas aeruginosa [10]) [µg/mL] | MIC (Staphylococcus aureus [11]) [µg/mL]
CN1CCN(c2cc3c(cc2F)c(=O)c(C(=O)O)cn3-c2ccc(OP(=O)(O)O)cc2)CC1 | 25 (≈ 52.4 µM) | 0.78 (≈ 1.63 µM) | 50 (≈ 105 µM) | 1.56 (≈ 3.27 µM) | 0.2 (≈ 0.419 µM) | – | – | – | – | – | –
O=C(O)c1cn(-c2ccc(O)cc2)c2cc(N3CCNCC3)c(F)cc2c1=O | – | – | – | – | – | 0.4 (≈ 1.04 µM) | 0.78 (≈ 2.03 µM) | 6.25 (≈ 16.3 µM) | 0.4 (≈ 1.04 µM) | 1.56 (≈ 4.07 µM) | –
NCC1CCN(c2cc3c(cc2F)c(=O)c(C(=O)O)cn3-c2ccc(O)cc2)C1 (stereo not drawn) | – | – | – | – | – | 0.78 (≈ 1.96 µM) | – | 6.25 (≈ 15.7 µM) | 1.56 (≈ 3.93 µM) | 25 (≈ 62.9 µM) | 0.4 (≈ 1.01 µM)
C[C@H](N)[C@H]1CCN(c2nc3c(cc2F)c(=O)c(C(=O)O)cn3-c2ccc(O)cc2)C1 | – | – | – | – | – | 0.78 (≈ 1.89 µM) | – | 3.13 (≈ 7.59 µM) | 3.13 (≈ 7.59 µM) | 3.13 (≈ 7.59 µM) | 0.78 (≈ 1.89 µM)
C[C@@H]1CN(c2nc3c(cc2F)c(=O)c(C(=O)O)cn3-c2ccc(O)cc2)C[C@H](C)N1 | – | – | – | – | – | 6.25 (≈ 15.2 µM) | – | 12.5 (≈ 30.3 µM) | 0.4 (≈ 0.97 µM) | 6.25 (≈ 15.2 µM) | 3.13 (≈ 7.59 µM)
C[C@H](N)[C@H]1CCN(c2cc3c(cc2F)c(=O)c(C(=O)O)cn3-c2ccc(O)cc2)C1 | – | – | – | – | – | 0.78 (≈ 1.9 µM) | – | 3.13 (≈ 7.61 µM) | 1.56 (≈ 3.79 µM) | 25 (≈ 60.8 µM) | 0.4 (≈ 0.972 µM)
N[C@@H]1[C@H]2CN(c3nc4c(cc3F)c(=O)c(C(=O)O)cn4-c3ccc(O)cc3)C[C@@H]12 | – | – | – | – | – | 0.2 (≈ 0.505 µM) | – | 0.78 (≈ 1.97 µM) | 0.1 (≈ 0.252 µM) | 0.78 (≈ 1.97 µM) | 0.2 (≈ 0.505 µM)
N[C@@H]1CCC[C@@H]2CN(c3nc4c(cc3F)c(=O)c(C(=O)O)cn4-c3ccc(O)cc3)C[C@@H]21 | – | – | – | – | – | 0.4 (≈ 0.912 µM) | – | 3.13 (≈ 7.14 µM) | 3.13 (≈ 7.14 µM) | 6.25 (≈ 14.3 µM) | 0.4 (≈ 0.912 µM)
N[C@@H]1[C@H]2CN(c3cc4c(cc3F)c(=O)c(C(=O)O)cn4-c3ccc(O)cc3)C[C@@H]12 | – | – | – | – | – | 0.1 (≈ 0.253 µM) | – | 1.56 (≈ 3.95 µM) | 0.2 (≈ 0.506 µM) | 3.13 (≈ 7.92 µM) | 0.1 (≈ 0.253 µM)
COc1c(N2CCN(C)CC2)c(F)cc2c(=O)c(C(=O)O)cn(-c3ccc(O)cc3)c12 | – | – | – | – | – | 0.4 (≈ 0.936 µM) | – | 3.13 (≈ 7.32 µM) | 0.1 (≈ 0.234 µM) | 3.13 (≈ 7.32 µM) | 0.4 (≈ 0.936 µM)
CN1CCN(c2nc3c(cc2F)c(=O)c(C(=O)O)cn3-c2ccc(O)cc2)CC1 | – | – | – | – | – | 0.2 (≈ 0.502 µM) | – | 1.56 (≈ 3.92 µM) | 0.05 (≈ 0.126 µM) | 3.13 (≈ 7.86 µM) | 0.2 (≈ 0.502 µM)
COc1c(N2CC3CCCNC3C2)c(F)cc2c(=O)c(C(=O)O)cn(-c3ccc(O)cc3)c12 (stereo not drawn) | – | – | – | – | – | 0.78 (≈ 1.72 µM) | – | 12.5 (≈ 27.6 µM) | 1.56 (≈ 3.44 µM) | 6.25 (≈ 13.8 µM) | 0.78 (≈ 1.72 µM)
C[C@@H]1C[C@H](N)CN1c1cc2c(cc1F)c(=O)c(C(=O)O)cn2-c1ccc(O)cc1 | – | – | – | – | – | 0.78 (≈ 1.96 µM) | – | 12.5 (≈ 31.5 µM) | 3.13 (≈ 7.88 µM) | 50 (≈ 126 µM) | 0.78 (≈ 1.96 µM)
N[C@@H]1CCC[C@@H]2CN(c3cc4c(cc3F)c(=O)c(C(=O)O)cn4-c3ccc(O)cc3)C[C@@H]21 | – | – | – | – | – | 0.2 (≈ 0.457 µM) | – | 1.56 (≈ 3.57 µM) | 3.13 (≈ 7.15 µM) | 12.5 (≈ 28.6 µM) | 0.2 (≈ 0.457 µM)
O=C(O)c1cn(-c2ccc(O)cc2)c2nc(N3CCNCC3)c(F)cc2c1=O | – | – | – | – | – | 1.56 (≈ 4.06 µM) | – | 12.5 (≈ 32.5 µM) | 1.56 (≈ 4.06 µM) | 3.13 (≈ 8.14 µM) | 1.56 (≈ 4.06 µM)
O=C(O)c1cn(C2CC2)c2cc(N3CCNCC3)c(F)cc2c1=O [CIPROFLOXACIN] | 1 (≈ 3.02 µM) | 0.5 (≈ 1.51 µM) | – | 0.25 (≈ 0.754 µM) | – | – | – | – | – | – | –

Structure (SMILES) | MIC (Enterococcus faecalis [1]) [µg/mL] | MIC (Staphylococcus aureus [2]) [µg/mL] | MIC (Pseudomonas aeruginosa [3]) [µg/mL] | MIC (Staphylococcus aureus [4]) [µg/mL] | MIC (Escherichia coli [5]) [µg/mL] | MIC (Staphylococcus aureus [6]) [µg/mL] | MIC (Staphylococcus aureus [7]) [µg/mL] | MIC (Enterococcus faecalis [8]) [µg/mL] | MIC (Escherichia coli [9]) [µg/mL] | MIC (Pseudomonas aeruginosa [10]) [µg/mL] | MIC (Staphylococcus aureus [11]) [µg/mL]
N[C@H]1CN(c2cc3c(cc2F)c(=O)c(C(=O)O)cn3-c2ccc(O)cc2)CC12CC2 | – | – | – | – | – | 0.78 (≈ 1.91 µM) | – | 6.25 (≈ 15.3 µM) | 0.78 (≈ 1.91 µM) | 6.25 (≈ 15.3 µM) | 0.4 (≈ 0.977 µM)
C[C@H]1CN(c2cc3c(cc2F)c(=O)c(C(=O)O)cn3-c2ccc(O)cc2)C[C@H]1N | – | – | – | – | – | 0.2 (≈ 0.503 µM) | – | 1.56 (≈ 3.93 µM) | 0.2 (≈ 0.503 µM) | 1.56 (≈ 3.93 µM) | 0.2 (≈ 0.503 µM)
CC1CNCCN1c1nc2c(cc1F)c(=O)c(C(=O)O)cn2-c1ccc(O)cc1 (stereo not drawn) | – | – | – | – | – | 0.78 (≈ 1.96 µM) | – | 6.25 (≈ 15.7 µM) | 0.78 (≈ 1.96 µM) | 6.25 (≈ 15.7 µM) | 0.78 (≈ 1.96 µM)
N[C@H]1CN(c2nc3c(cc2F)c(=O)c(C(=O)O)cn3-c2ccc(O)cc2)CC12CC2 | – | – | – | – | – | 0.4 (≈ 0.975 µM) | – | 0.78 (≈ 1.9 µM) | 0.2 (≈ 0.487 µM) | 0.78 (≈ 1.9 µM) | 0.2 (≈ 0.487 µM)
C[C@@H]1CN(c2nc3c(cc2F)c(=O)c(C(=O)O)cn3-c2ccc(O)cc2)C[C@H]1N | – | – | – | – | – | 0.4 (≈ 1 µM) | – | 1.56 (≈ 3.92 µM) | 0.4 (≈ 1 µM) | 0.78 (≈ 1.96 µM) | 0.4 (≈ 1 µM)
O=C(O)c1cn(-c2ccc(O)cc2)c2nc(N3CC4CC3CN4)c(F)cc2c1=O (stereo not drawn) | – | – | – | – | – | 3.13 (≈ 7.9 µM) | – | > 50 | 1.56 (≈ 3.94 µM) | 3.13 (≈ 7.9 µM) | 1.56 (≈ 3.94 µM)
O=C(O)c1cn(-c2ccc(O)cc2)c2cc(N3CC4CCCNC4C3)c(F)cc2c1=O (stereo not drawn) | – | – | – | – | – | 0.4 (≈ 0.945 µM) | – | 3.13 (≈ 7.39 µM) | 1.56 (≈ 3.68 µM) | 6.25 (≈ 14.8 µM) | 0.4 (≈ 0.945 µM)
O=C(O)c1cn(-c2ccc(O)cc2)c2cc(N3CC4CC3CN4)c(F)cc2c1=O (stereo not drawn) | – | – | – | – | – | 0.78 (≈ 1.97 µM) | – | 12.5 (≈ 31.6 µM) | 1.56 (≈ 3.95 µM) | 6.25 (≈ 15.8 µM) | 0.78 (≈ 1.97 µM)
COc1c(N2C[C@@H](C)[C@@H](C)C2)c(F)cc2c(=O)c(C(=O)O)cn(-c3ccc(O)cc3)c12 | – | – | – | – | – | 0.78 (≈ 1.83 µM) | – | 6.25 (≈ 14.7 µM) | 0.78 (≈ 1.83 µM) | 3.13 (≈ 7.34 µM) | 0.78 (≈ 1.83 µM)
C[C@H]1CN(c2nc3c(cc2F)c(=O)c(C(=O)O)cn3-c2ccc(O)cc2)C[C@H]1N | – | – | – | – | – | 0.4 (≈ 1 µM) | – | 1.56 (≈ 3.92 µM) | 0.4 (≈ 1 µM) | 0.78 (≈ 1.96 µM) | 0.4 (≈ 1 µM)
CN1CCN(c2cc3c(cc2F)c(=O)c(C(=O)O)cn3-c2ccc(O)cc2)CC1 | 0.78 (≈ 1.96 µM) | 0.1 (≈ 0.252 µM) | 0.78 (≈ 1.96 µM) | 0.1 (≈ 0.252 µM) | 0.05 (≈ 0.126 µM) | 0.2 (≈ 0.503 µM) | – | 0.78 (≈ 1.96 µM) | < 0.05 | 0.78 (≈ 1.96 µM) | 0.1 (≈ 0.252 µM)
N[C@@H]1CN(c2nc3c(cc2F)c(=O)c(C(=O)O)cn3-c2ccc(O)cc2)CC12CC2 | – | – | – | – | – | 1.56 (≈ 3.8 µM) | – | 25 (≈ 60.9 µM) | 1.56 (≈ 3.8 µM) | 3.13 (≈ 7.63 µM) | 1.56 (≈ 3.8 µM)
NCC1CCN(c2nc3c(cc2F)c(=O)c(C(=O)O)cn3-c2ccc(O)cc2)C1 (stereo not drawn) | – | – | – | – | – | 1.56 (≈ 3.92 µM) | – | 3.13 (≈ 7.86 µM) | 3.13 (≈ 7.86 µM) | 6.25 (≈ 15.7 µM) | 0.4 (≈ 1 µM)
COc1c(N2CC3CC2CN3)c(F)cc2c(=O)c(C(=O)O)cn(-c3ccc(O)cc3)c12 (stereo not drawn) | – | – | – | – | – | 3.13 (≈ 7.36 µM) | – | > 50 | 6.25 (≈ 14.7 µM) | 12.5 (≈ 29.4 µM) | 6.25 (≈ 14.7 µM)
CN1CCCC2CN(c3cc4c(cc3F)c(=O)c(C(=O)O)cn4-c3ccc(O)cc3)CC21 (stereo not drawn) | – | – | – | – | – | 0.4 (≈ 0.914 µM) | – | 3.13 (≈ 7.15 µM) | 0.2 (≈ 0.457 µM) | 6.25 (≈ 14.3 µM) | 0.2 (≈ 0.457 µM)

— ChEMBL document CHEMBL1138748, “A prodrug approach toward the development of water soluble fluoroquinolones and structure--activity relationships of quinoline-3-carboxylic acids” (2004)
